Experimental data as given in ChEMBL document CHEMBL1123700, “2-[(3-Pyridinylmethyl)thio]pyrimidine derivatives: new bronchosecretolytic agents” (1987).

The compounds below were run on Canis familiaris (assay: Percent viscosity was determined in canine bronchial mucus, 1 hr after intravenous administration of 0.1 mg/kg). Settings: not given.
Format: functional, Canis lupus familiaris
Procedure, shortened: (§1)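 Mongrel dogs (18-24 kg), food withheld 16 h, anesthetized with pentobarbital 40 mg/kg iv plus infusion of 0.1 mg kg-1 min-1. Compounds in isotonic NaCl, given iv; 0.9% NaCl as control. Bronchial mucus sampled by bronchoscope, dialyzed against water at 0 °C for 24 h, freeze-dried, taken up at 1% w/v in 0.1 M Tris pH 7. Viscosity 1 h after dosing expressed as % of initial, mean ± SD.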

SMILES	Activity [%]
Cl.c1cnc(SCc2cccnc2)nc1	109

The compounds below were run on Canis familiaris (assay: Percent viscosity was determined in canine bronchial mucus, 1 hr after intravenous administration of 0.2 mg/kg). Settings: not given.
Format: functional, Canis lupus familiaris
Procedure, shortened: as §1

SMILES	Activity [%]
Cl.c1cnc(SCc2cccnc2)nc1	28
Nc1cc(O)nc(SCc2ccc(Cl)nc2)n1	84.2
Nc1cc(O)nc(SCc2cccnc2)n1	76.3

These compounds were tested on Canis familiaris (assay: Percent viscosity was determined in canine bronchial mucus, 1 hr after intravenous administration of 0.5 mg/kg). Settings: not given.
Format: functional, Canis lupus familiaris
Procedure, shortened: as §1

SMILES	Activity [%]
Cl.c1cnc(SCc2cccnc2)nc1	5.5
Nc1cc(O)nc(SCc2ccc(Cl)nc2)n1	19.7
Nc1cc(O)nc(SCc2cccnc2)n1	15.8

These compounds were tested on Mus musculus (assay: Bronchosecretory activity measured as tracheal secretion of phenol red in mouse after oral administration). Settings: not given.
Format: functional
Procedure, shortened: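 Male NMRI mice, food withheld 24 h, water free. Compounds suspended in 0.5% carboxymethylcellulose just before use and given by gavage at 5 mL/kg. Phenol red given intraperitoneally; 50 min after dosing it is measured photometrically in tracheal lavage fluid. Output compared with mean of vehicle controls. ED50 (dose giving 50% increase over control) by linear regression with 95% confidence limits.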

SMILES	ED50 [µmol/kg]
Cl.c1cnc(SCc2cccnc2)nc1	5.34
c1cnc(SCc2cccnc2)nc1 [TASULDINE]	4.82

Same assay, conditions: Mus musculus, po

SMILES	ED50 [µmol/kg]
Cc1ccc(CSc2ncccn2)cn1	298
N=c1cc(N)nc(SCc2cccnc2)[nH]1	272
Cc1ccnc([S+]([O-])Cc2cccnc2)n1 (configuration not stated)	30.9
O=S(=O)(Cc1cccnc1)c1ccc(Cl)cc1	27.9
[O-][S+](Cc1cccnc1)c1ccc(Cl)cc1 (configuration not stated)	43.9
c1cncc(CSC2=NCCS2)c1	20.3
[O-][S+](Cc1ccncc1)c1ncccn1 (configuration not stated)	391
Cc1ccc2nc(SCc3cccnc3)oc2c1	51.2
Cc1ccnc(SCc2cccnc2)n1	39.4
Cc1cc(C)nc(SCc2cccnc2)n1	44.8
c1ccc(CSc2ccccn2)nc1	21.8
[O-][S+](Cc1cccnc1)c1ncccn1 (configuration not stated)	7.82
c1ccc(-c2nc(SCc3cccnc3)oc2-c2ccccc2)cc1	13.1
COc1cccc(SCc2cccnc2)c1	182
Cc1ccc(SCc2cccnc2)cc1	39.7
c1cnc(SCc2ccncc2)nc1	41.7
Cc1ccc(S(=O)(=O)Cc2cccnc2)cc1	141
Cc1ccc([S+]([O-])Cc2cccnc2)cc1 (configuration not stated)	149
CC(Sc1ncccn1)c1cccnc1 (configuration not stated)	42.6
Nc1cc(O)nc(SCc2ccc(Cl)nc2)n1	8.3

SMILES	ED50 [µmol/kg]
Cc1cc(O)nc(SCc2cccnc2)n1	64.3
c1cncc(CSc2nc3ccccc3o2)c1	61.9
Cc1ccc(C(C)Sc2ncccn2)cn1 (configuration not stated)	432
Oc1ccnc(SCc2cccnc2)n1	456
Nc1ccnc(SCc2cccnc2)n1	22.9
Cn1ccnc1S(=O)(=O)Cc1cccnc1	95.8
Clc1ccc(SCc2cccnc2)cc1	22
c1cnc(SCc2cccnc2)nc1	4.67
c1cncc(CSc2ncnc3[nH]ncc23)c1	41.1
c1cncc(CSc2ccc3ccccc3n2)c1	21.5
Cn1ccnc1SCc1cccnc1	5.35
Cn1ccnc1[S+]([O-])Cc1cccnc1 (configuration not stated)	49.8
Clc1ccc(CSc2ncccn2)cn1	84.1
Nc1cc(O)nc(SCc2cccnc2)n1	8.93
c1cncc(CSc2nc3ncccc3o2)c1	38
c1cncc(CSc2nc3ccccc3[nH]2)c1	31.8
Clc1ncccc1CSc1ncccn1	84.1
c1ccc(SCc2cccnc2)nc1	7.63
c1ccc(CSc2nc3ccccc3o2)nc1	157
Nc1c(Br)cc(Br)cc1CN[C@H]1CC[C@H](O)CC1 [AMBROXOL]	603

Same assay, conditions: Mus musculus, po; read-out: ED50

SMILES	ED50 [µmol/kg]
CC(C)(C)NCC(O)c1ccc(O)c(CO)c1 (configuration not stated) [ALBUTEROL]	12.5

The compounds below were run on Mus musculus (assay: Bronchosecretory activity measured as tracheal secretion of phenol red in mouse after subcutaneous administration). Settings: not given.

SMILES	ED50 [µmol/kg]
C[N+](C)(C)CCOC(N)=O [CARBACHOL]	0.2
NCC(O)c1cccc(O)c1 (configuration not stated) [NORFENEFRINE]	1.3
